Hits are enriched below; roughly 2.5% of the tested compounds scored in any of these assays.
SENP8 block-1 – inhibitors of human SENP8 protease | Q96LD8 | recombinant SENP8, Nedd8 substrate fluorescence | inhibition, % at 20 µM | actives 0.64% (n = 360,000) | AID 602440; in the data active means inhibition mostly above about 40%, no sharp cut-off; inactive means mostly below about 27%
SENP6 block – inhibitors of human SENP6 protease; Recombinant SENP6 catalytic domain, aminoluciferin luminescence; inhibition, % at 10 µM; AID 2599; Q9GZR1; actives 1.8% (n = 330,000);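 active means inhibition above about 50% at the single tested dose, limit read from the data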
SENP1 inh – SENP1 (human) catalytic domain inhibition | recombinant SENP1 catalytic domain, CyPet-SUMO1-YPet FRET cleavage | inhibition, % at 10 µM | actives 0.21% (n = 360,000);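 active means inhibition at least 30% at 10 µM, raw YFP signal under a set limit, fluorescence ratio 0.5 to 1.5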
Target sequence (Q9P0U3 419-644 limits assumed): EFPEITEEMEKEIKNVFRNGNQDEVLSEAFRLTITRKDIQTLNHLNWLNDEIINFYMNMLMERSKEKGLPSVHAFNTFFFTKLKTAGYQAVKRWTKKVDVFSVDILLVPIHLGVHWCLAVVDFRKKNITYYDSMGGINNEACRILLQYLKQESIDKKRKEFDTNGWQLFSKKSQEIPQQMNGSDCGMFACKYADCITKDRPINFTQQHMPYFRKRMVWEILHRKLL
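Test system: recombinant human SENP1 catalytic domain, His6-tagged / Medium: pH 8 Tris buffer with EDTA, NaCl, BME, BSA, NP40, catalase / Also added: SUMO1 FRET substrate flanked by Cypet and Ypet, 25 nM / Times: 50 min reaction at room temperature / Signal: FRET, CFP and YFP emission / Control set: no-enzyme low control and enzyme-plus-DMSO high control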
SENP8 block-2 – SENP8 protease inhibition | Q96LD8 | purified SENP8, Z-RLRGG-aminoluciferin cleavage, luminescence | inhibition, % at 10 µM | actives 1.2% (n = 330,000); in the data active means inhibition above about 50%
SENP7 block – SENP7 protease inhibition; inhibition, % at 5 µM; actives 1.5% (n = 330,000); recombinant SENP7, Z-RLRGG-aminoluciferin luminescence, 40 min; AID 434973; Q9BQF6;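 active means inhibition above about 50% at the single test dose, limit read from the data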
Target sequence (Q9BQF6 706-1050 limits assumed): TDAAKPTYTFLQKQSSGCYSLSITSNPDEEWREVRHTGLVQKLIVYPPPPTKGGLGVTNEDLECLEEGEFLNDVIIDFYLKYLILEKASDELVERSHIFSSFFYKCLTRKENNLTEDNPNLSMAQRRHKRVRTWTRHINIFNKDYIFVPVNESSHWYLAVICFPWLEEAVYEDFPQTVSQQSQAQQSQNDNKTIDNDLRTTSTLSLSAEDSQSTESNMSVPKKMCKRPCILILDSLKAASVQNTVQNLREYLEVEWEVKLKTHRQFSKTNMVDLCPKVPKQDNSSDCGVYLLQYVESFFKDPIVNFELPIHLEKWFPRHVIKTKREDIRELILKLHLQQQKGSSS
SENP8 inh conf – confirmation of human SENP8 protease inhibitors; shares compounds with SENP8 block-1; purified SENP8, Nedd8-AMC/pro-Nedd8 cleavage fluorescence, 30 min; inhibition, % at 25 µM; actives 15% (n = 1,400); AID 624319; in the data active means inhibition mostly above about 39%, no sharp cut-off; inactive means mostly below about 34%
A number is an active result; 0 = inactive; - = no result shown.

SMILES	SENP8 block-1	SENP6 block	SENP1 inh	SENP8 block-2	SENP7 block	SENP8 inh conf
CSc1ncccc1C(=O)OCC(=O)NCc1ccc2c(c1)OCO2	0	0	0	0	0	-
CCCCOc1ccc(CSc2ncn[nH]2)cc1	0	0	0	0	0	-
O=C(NCCc1csc(-c2cccnc2)n1)c1ccccc1Br	0	0	0	0	0	-
O=Nc1c(-c2ccccc2)[nH]n(-c2ccccc2)c1=O	47.3	0	0	0	0	0
C[C@H]1CN([C@@H](C)CO)C(=O)CCCn2nncc2CO[C@@H]1CN(C)C(=O)c1ccc(N2CCN(C)CC2)cc1	50	-	0	-	-	0
COC(=O)c1ccccc1C(=O)N1CCC(CCC(=O)NC2CC2)CC1	0	0	0	0	0	-
CCS(=O)(=O)N1CCCC(C(=O)N2CCc3ccccc3C2)C1 (centres undefined)	53	0	0	0	0	54
CCOC(=O)Oc1ccc(C(=O)OCCCN(C)C)cc1OC	0	0	0	0	0	-
COc1ccc(C(=O)OCCCN(C)C)cc1OC	41.2	0	0	0	0	0
CC(=O)Nc1ccc(NC(=O)C(C)OC(=O)c2cccc(S(=O)(=O)N3CCCCCC3)c2)cc1 (centres undefined)	0	0	0	0	0	-
COC/C=C/C1=CC2=CC(=O)C(C)(OC(=O)c3cnc4ccccc4n3)C(=O)C2=CN1CCOC (centres undefined)	54	0	0	0	0	47
COc1ccc(-c2noc(-c3cccnc3)n2)cc1OC	0	0	0	0	0	-
O=C1CC(c2ccco2)CC(O)=C1C=NCC1CCNCC1 (centres undefined)	65.3	0	0	0	0	0
COc1cc(OC)c([N+](=O)[O-])cc1/C=N/NC(=O)c1ccncc1	43	0	0	0	0	97
Cc1cc(NC(=O)NC(C(F)(F)F)C(F)(F)F)no1	0	0	0	0	0	-
Cc1ccc(Nc2nc(N)c([N+](=O)[O-])c(NCCO)n2)cc1C	48.4	0	0	0	0	0
O=S(=O)(c1ccc(NC(=S)Nc2ccc3c(c2)OCO3)cc1)N1CCOCC1	44.5	0	0	0	0	0
O=C1c2c(O)cc(O)cc2O[C@H](c2ccc(O)cc2)[C@H]1O	62	0	0	0	0	0
O=C(CN1C(=O)CSC1=O)N1CCc2ccccc2C1	41.8	0	0	0	0	62.9
O=C(O)c1ccccc1/C=N/NC(=S)NC1CCCCC1	46	0	0	0	0	0
C/C(=N\Nc1ccc(S(N)(=O)=O)cc1[N+](=O)[O-])c1ccc2c(c1)OCO2	47.4	-	0	-	-	0
Cc1nn(C)cc1S(=O)(=O)N1CCCCC1C (centres undefined)	0	0	0	0	0	-
CCC(CC)=NNc1ccc(S(N)(=O)=O)cc1[N+](=O)[O-]	47.0	0	0	0	0	0
COc1ccc(N/C=C/c2nc(SC)nnc2C)cc1	36	0	0	0	0	0
O=C(c1ccc([N+](=O)[O-])o1)N1CCN(Cc2ccccc2)CC1	42.4	0	0	0	0	0
SMILES	SENP8 block-1	SENP6 block	SENP1 inh	SENP8 block-2	SENP7 block	SENP8 inh conf
CCn1c(SCC(=O)O)nnc1-c1ccccc1	0	0	0	0	0	-
O=[N+]([O-])c1ccc2c(c1)-c1ccccc1C2=NO	0	-	0	-	-	-
O=C(c1sc2cc(Cl)ccc2c1Cl)N1CCN(CCc2ccccn2)CC1	0	0	0	0	0	-
COCc1c(C)cc(C)c(/C=N/O)c1C	46.8	0	0	0	0	0
CCn1c2ccc(C)cc2c2nnc(NN)nc21	69	0	0	0	0	0
Cc1ccn2cc(CCNC(=O)COc3ccccc3)nc2c1	0	0	0	0	0	-
CN1C(=O)C2(c3ccccc31)c1c(oc3ccccc3c1=O)C(=O)N2CCCO (centres undefined)	0	0	0	0	0	-
CCc1ccc(N2C(=O)C(Cl)=C(N3CCOCC3)C2=O)cc1	41.1	0	0	0	0	0
Cc1cc(C(=O)Nc2nnc(C(F)(F)F)s2)no1	0	0	0	0	0	-
CC(C)=C(C#N)c1nc2ccccc2s1	0	0	0	0	0	-
NC(=O)N/N=C/C=C/c1ccc(F)cc1	42.7	0	0	0	0	0
O=C(CNS(=O)(=O)c1ccc(Br)s1)N1CCC(N2CCCCC2)CC1	0	0	0	0	0	-
O=C(Nc1ccc2oc(-c3ccccc3)nc2c1)C1CCCO1 (centres undefined)	0	0	0	0	0	-
COc1ccc(OC(=O)c2ccncc2)cc1	0	0	0	0	0	-
CCOC(=O)N=S(N)(=O)c1ccccc1 (centres undefined)	0	0	0	0	0	-
CCC(=O)c1ccc(OCc2cn(CC(=O)c3ccc(O)cc3)nn2)cc1	32.4	-	0	-	-	40.6
CCCCn1c2ccc(F)cc2c2nnc(NN)nc21	71	0	0	0	0	0
COc1ccc(-c2csc(CCN3N=C(C)CC3=O)n2)cc1	59.0	0	0	0	0	62.0
CCOC(=O)C1=C(CN2CCSCC2)NC(=O)NC1c1cccc([N+](=O)[O-])c1 (centres undefined)	43.8	0	0	0	0	0
O=c1[nH]n2c(=O)c3c([nH]c2c1N=Nc1cccc(Cl)c1)CCC3	0	-	0	-	-	-
Cc1cccc(N2C(=O)C(Cl)=C(N3CCOCC3)C2=O)c1	46.1	0	0	0	0	0
CCCN(CC(=O)Nc1ccccc1OC)C(=O)c1ccc(COc2ccccc2)o1	0	0	0	0	0	-
CCOC(=O)C1=C(C)Nc2ccccc2N=C1NC(=O)c1cc(C)on1	0	0	0	0	0	-
O=C(NCC1CCCO1)c1ccc2c(=O)n(CC3CCCO3)c(=S)[nH]c2c1 (centres undefined)	0	0	0	0	0	-
COCOc1ccc(C2CC(=O)c3c(OCOC)cc(OCOC)cc3O2)cc1 (centres undefined)	53.6	0	0	0	0	0
C/C(=N\Nc1ccc([N+](=O)[O-])cc1)c1ccc(-n2nncc2C)cc1	0	0	0	0	0	-
Cc1ccccc1-c1noc(-c2ccccc2C(=O)O)n1	0	0	0	0	0	-
Cc1cc(NC(=O)c2ccccc2F)nc2c1c(=O)oc1ccccc12	0	0	0	0	0	-
O=C(COC(=O)c1cc(Br)ccc1Cl)NC1CCCC1	0	0	0	0	0	-
O=C1C(Cl)=C(N2CCN(Cc3ccccc3)CC2)C(=O)N1c1ccccc1	48.2	0	0	0	0	0
